According to ChEMBL document CHEMBL5104204, “Synthesis and in vitro anticancer evaluation of novel flavonoid-based amide derivatives as regulators of the PI3K/AKT signal pathway for TNBC treatment” (RSC Med Chem, 2022):

Key:
Assay type in all cases: functional, cell-based
MDA-MB-231 = test: Antitumor activity against human MDA-MB-231 cells assessed as inhibit cell proliferation incubated for 72 hrs by CCK-8 assay; conditions: MDA-MB-231, 72 h
Outline: (§1)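 CCK8 viability readout. Culture media: HCC1937, A549, HeLa and GTL-16 in RPMI 1640; MDA-MB-231, MCF-7 and HepG2 in high-glucose DMEM; all with 10% FBS and penicillin/streptomycin, 37 °C, 5% CO2. 4×10^3–6×10^3 cells/well, 24 h, then compounds in serum-free medium, 72 h at 37 °C. 10% CCK8, 2 h, OD 450/630 nm. Five wells per group; IC50 from inhibition rate; three independent experiments, mean ± SD.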

GTL 16 cell line = test: Antitumor activity against human GTL 16 cell line assessed as inhibit cell proliferation incubated for 72 hrs by CCK-8 assay; conditions: GTL 16, 72 h; outline: as §1
HeLa = test: Antitumor activity against human HeLa cells assessed as inhibit cell proliferation incubated for 72 hrs by CCK-8 assay; outline: as §1
HCC1937 = test: Antitumor activity against human HCC1937 cells assessed as inhibit cell proliferation incubated for 72 hrs by CCK-8 assay; conditions: HCC1937, 72 h; outline: as §1
A549 = test: Antitumor activity against human A549 cells assessed as inhibit cell proliferation incubated for 72 hrs by CCK-8 assay; conditions: A549, 72 h; outline: as §1
MCF7 = test: Antitumor activity against human MCF7 cells assessed as inhibit cell proliferation incubated for 72 hrs by CCK-8 assay; conditions: MCF7, 72 h; outline: as §1
HepG2 = test: Antitumor activity against human HepG2 cells assessed as inhibit cell proliferation incubated for 72 hrs by CCK-8 assay; conditions: HepG2, 72 h; outline: as §1

Row | SMILES | IC50 (MDA-MB-231) [µM] | IC50 (GTL 16 cell line) [µM] | IC50 (HeLa) [µM] | IC50 (HCC1937) [µM] | IC50 (A549) [µM] | IC50 (MCF7) [µM] | IC50 (HepG2) [µM]
1 | Cc1cccc(C(=O)Nc2cccc(-c3oc4cc(-c5ccc(F)cc5)ccc4c(=O)c3O)c2)c1 | 2.84 | 10.9 | 6.65 | 8.03 | 16.4 | 7.85 | 13.5
2 | COc1ccc(C(=O)Nc2cccc(-c3oc4cc(-c5ccc(F)cc5)ccc4c(=O)c3O)c2)c(F)c1 | 17.6 | 15.3 | 16.1 | 24.4 | 40 | 20 | 45.3
3 | O=C(Nc1cccc(-c2oc3cc(-c4ccc(F)cc4)ccc3c(=O)c2O)c1)c1ccc(C(F)(F)F)cc1 | 29.4 | 33 | 17.4 | 7.35 | 19.4 | 32.6 | 42.7
4 | Cc1cc(C)cc(C(=O)Nc2cccc(-c3oc4cc(-c5ccc(F)cc5)ccc4c(=O)c3O)c2)c1 | 11.9 | 13.5 | 5.54 | 4.86 | 3.74 | 20.4 | 13.4
5 | O=C(Nc1cccc(-c2oc3cc(-c4ccc(F)cc4)ccc3c(=O)c2O)c1)c1ccc(F)cc1 | 16 | 14.6 | 5.35 | 14.2 | 6.93 | 8.59 | 9.28
6 | Cc1cc(C(=O)Nc2cccc(-c3oc4cc(-c5ccc(F)cc5)ccc4c(=O)c3O)c2)ccc1F | 7.44 | 12.1 | 18.9 | 5.42 | 11.5 | 7.71 | 9.54
7 | COc1ccc(C(=O)Nc2cccc(-c3oc4cc(-c5ccc(F)cc5)ccc4c(=O)c3O)c2)cc1 | 16.5 | 21.1 | 4.82 | 5.49 | 8.7 | 6.25 | 8.42
8 | O=C(Nc1cccc(-c2oc3cc(-c4ccc(F)cc4)ccc3c(=O)c2O)c1)c1ccccc1F | 7.24 | 17.4 | 5.63 | 10.8 | 4.41 | 7.57 | 10.1
9 | Cc1ccccc1C(=O)Nc1cccc(-c2oc3cc(-c4ccc(F)cc4)ccc3c(=O)c2O)c1 | 4.91 | 24.8 | 11.9 | 9.9 | 17.6 | 2.28 | 19.4
10 | O=C(Nc1cccc(-c2oc3cc(-c4ccc(F)cc4)ccc3c(=O)c2O)c1)c1cc(F)cc(F)c1 | 2.44 | 7.41 | 3.38 | 2.07 | 7.62 | 2.49 | 4.96
11 | O=C(Nc1cccc(-c2oc3cc(-c4ccc(F)cc4)ccc3c(=O)c2O)c1)c1ccc([N+](=O)[O-])cc1 | 14.7 | 18.2 | 12.3 | 5.64 | 2.44 | 3.97 | 1.86
12 | O=C(Nc1cccc(-c2oc3cc(-c4ccc(F)cc4)ccc3c(=O)c2O)c1)c1ccc(-c2ccccc2)cc1 | 63.2 | – | > 100 | 44.1 | > 100 | 38.5 | 88.5
13 | Cc1ccc(C(=O)Nc2cccc(-c3oc4cc(-c5ccc(F)cc5)ccc4c(=O)c3O)c2)cc1 | 4.35 | 12.9 | 6.19 | 7.11 | 6.91 | 2.4 | 2.32
14 | COc1ccccc1C(=O)Nc1cccc(-c2oc3cc(-c4ccc(F)cc4)ccc3c(=O)c2O)c1 | 5.11 | 6.37 | 14.1 | 9.05 | 11.7 | 2.1 | 14.5
15 | COc1cccc(C(=O)Nc2cccc(-c3oc4cc(-c5ccc(F)cc5)ccc4c(=O)c3O)c2)c1 | 9.16 | 12.5 | 5.65 | 18.9 | 10.8 | 15.3 | 9.95
16 | O=C(Nc1cccc(-c2oc3cc(-c4ccc(F)cc4)ccc3c(=O)c2O)c1)c1ccc(Cl)cc1 | 12.8 | 9.14 | 3.67 | 4.03 | 10.8 | 4.73 | 11
17 | CCCc1ccc(C(=O)Nc2cccc(-c3oc4cc(-c5ccc(F)cc5)ccc4c(=O)c3O)c2)cc1 | 32.2 | 20.4 | 8.79 | 15.3 | 47.6 | 36.8 | 51.5
18 | O=C(Nc1cccc(-c2oc3cc(-c4ccc(F)cc4)ccc3c(=O)c2O)c1)c1cnc(Cl)nc1Cl | – | – | – | – | > 100 | – | > 100
19 | O=C(Nc1cccc(-c2oc3cc(-c4ccc(F)cc4)ccc3c(=O)c2O)c1)c1ccc(F)cc1F | 11.2 | 9.64 | 10.7 | 6.98 | 20.5 | 13.5 | 26.4
20 | O=C(Nc1cccc(-c2oc3cc(-c4ccc(F)cc4)ccc3c(=O)c2O)c1)c1ccc(Br)cc1 | 24.9 | 25.4 | 9.74 | 8.63 | 13.5 | 24 | 13.9
21 | O=C(Nc1cccc(-c2oc3cc(-c4ccc(F)cc4)ccc3c(=O)c2O)c1)c1ccc(Br)cc1F | – | – | – | – | 46.1 | – | > 100
22 | N#Cc1ccc(C(=O)Nc2cccc(-c3oc4cc(-c5ccc(F)cc5)ccc4c(=O)c3O)c2)cc1 | 11.6 | 31.8 | 23.3 | 2.99 | 2.36 | 2.66 | 7.11
23 | CCc1ccc(C(=O)Nc2cccc(-c3oc4cc(-c5ccc(F)cc5)ccc4c(=O)c3O)c2)cc1 | 9.07 | 24.6 | 21 | 13.2 | 18.5 | 22.8 | 20.6
24 | O=C(Nc1cccc(-c2oc3cc(-c4ccc(F)cc4)ccc3c(=O)c2O)c1)c1cccc(F)c1 | 2.51 | 15.8 | 8.78 | 6.59 | 15.4 | 5.77 | 15.5
25 | O=c1[nH]cc(F)c(=O)[nH]1 [FLUOROURACIL] | 7.75 | 0.84 | 1.94 | 25.9 | 2.65 | 4.42 | 2.88
26 | COc1cc(OC)cc(C(=O)Nc2cccc(-c3oc4cc(-c5ccc(F)cc5)ccc4c(=O)c3O)c2)c1 | 4.04 | 19.6 | 2.7 | 6.25 | 2.39 | 3.47 | 23.5
